{
  "source": "ChEMBL document CHEMBL3098105",
  "about": "“7,7'-Diazaindirubin--a small molecule inhibitor of casein kinase 2 in vitro and in cells” (Bioorg Med Chem, 2014)",
  "key": {"[1]": {"target": "Mast/stem cell growth factor receptor Kit (Homo sapiens) (UniProt P10721)", "test": "Inhibition of KIT (unknown origin) assessed as residual activity at 1 uM relative to control"}, "[2]": {"target": "Serine/threonine-protein kinase B-raf (Homo sapiens) (UniProt P15056)", "test": "Inhibition of wild type B-RAF (unknown origin) assessed as residual activity at 1 uM relative to control"}, "[3]": {"target": "T1, Aurora kinase A (Homo sapiens) (UniProt O14965)", "T1 sequence (whole entry)": "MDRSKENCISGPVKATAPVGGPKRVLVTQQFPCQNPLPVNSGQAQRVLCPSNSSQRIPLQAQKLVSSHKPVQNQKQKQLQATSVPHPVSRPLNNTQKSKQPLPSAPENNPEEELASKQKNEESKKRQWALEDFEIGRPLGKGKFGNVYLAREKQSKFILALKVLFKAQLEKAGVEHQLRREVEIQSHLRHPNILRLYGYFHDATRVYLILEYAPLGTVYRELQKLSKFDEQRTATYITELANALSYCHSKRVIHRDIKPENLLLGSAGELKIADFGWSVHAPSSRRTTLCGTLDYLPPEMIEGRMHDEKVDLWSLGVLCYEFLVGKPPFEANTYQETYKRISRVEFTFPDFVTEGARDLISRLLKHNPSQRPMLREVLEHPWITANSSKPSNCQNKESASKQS", "test": "Inhibition of Aurora-A (unknown origin) assessed as residual activity at 1 uM relative to control"}, "MCF7 [4]": {"tested_on": "MCF7", "test": "Antiproliferative activity against human MCF7 cells after 3 days by sulforhodamine B assay", "type": "functional", "conditions": "MCF7, 72 h", "in_short": "(§1)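 Tested in the NCI 60 cell line panel. GI50 is the concentration giving 50% inhibition of cell growth, and values are the mean of two series of tests.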"}, "CAKI-1": {"tested_on": "CAKI-1", "test": "Antiproliferative activity against human CAKI-1 cells after 3 days by sulforhodamine B assay", "type": "functional", "conditions": "CAKI-1, 72 h", "in_short": "as §1"}, "SK-OV-3": {"tested_on": "SK-OV-3", "test": "Antiproliferative activity against human SKOV3 cells after 3 days by sulforhodamine B assay", "type": "functional", "conditions": "SK-OV-3, 72 h", "in_short": "as §1"}, "MCF7 [5]": {"tested_on": "MCF7", "test": "Cell cycle arrest in human MCF7 cells assessed as accumulation at sub-G1 phase at 1 uM after 24 hrs using propidium iodide staining by FACS analysis (reference value: 0.17%)", "type": "functional"}, "[6]": {"target": "Serine/threonine-protein kinase TAO3 (Homo sapiens) (UniProt Q9H2K8)", "sequence (Q9H2K8 whole entry)": "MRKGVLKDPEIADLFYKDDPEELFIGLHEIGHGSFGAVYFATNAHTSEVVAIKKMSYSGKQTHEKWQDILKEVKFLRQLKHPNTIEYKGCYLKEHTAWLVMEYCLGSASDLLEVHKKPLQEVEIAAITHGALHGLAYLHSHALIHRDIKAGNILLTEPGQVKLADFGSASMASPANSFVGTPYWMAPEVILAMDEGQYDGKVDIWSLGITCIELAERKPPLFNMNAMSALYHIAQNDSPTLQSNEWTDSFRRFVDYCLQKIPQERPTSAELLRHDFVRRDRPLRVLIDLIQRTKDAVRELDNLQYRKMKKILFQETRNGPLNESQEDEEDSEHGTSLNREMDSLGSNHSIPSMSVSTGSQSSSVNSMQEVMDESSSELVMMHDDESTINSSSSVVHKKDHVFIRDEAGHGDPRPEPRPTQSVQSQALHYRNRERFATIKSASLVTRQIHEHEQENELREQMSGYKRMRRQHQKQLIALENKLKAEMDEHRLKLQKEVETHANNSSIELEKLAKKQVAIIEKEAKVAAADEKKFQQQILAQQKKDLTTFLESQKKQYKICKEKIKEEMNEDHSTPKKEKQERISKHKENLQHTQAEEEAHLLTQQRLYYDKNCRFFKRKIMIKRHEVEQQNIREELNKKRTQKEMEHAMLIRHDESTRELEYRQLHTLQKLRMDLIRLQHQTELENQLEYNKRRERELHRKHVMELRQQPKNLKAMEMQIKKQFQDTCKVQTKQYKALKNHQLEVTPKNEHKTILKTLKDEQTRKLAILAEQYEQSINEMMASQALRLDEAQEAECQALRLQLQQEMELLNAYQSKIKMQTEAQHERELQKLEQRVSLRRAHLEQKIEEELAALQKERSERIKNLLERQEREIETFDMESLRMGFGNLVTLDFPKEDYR", "test": "Inhibition of human TAO3 assessed as residual activity at 1 uM relative to control"}, "[7]": {"target": "Mitogen-activated protein kinase 14 (Homo sapiens) (UniProt Q16539)", "test": "Inhibition of human SAPK2alpha assessed as residual activity at 1 uM relative to control"}, "[8]": {"target": "MAP kinase-activated protein kinase 5 (Homo sapiens) (UniProt Q8IW41)", "sequence (Q8IW41 whole entry)": "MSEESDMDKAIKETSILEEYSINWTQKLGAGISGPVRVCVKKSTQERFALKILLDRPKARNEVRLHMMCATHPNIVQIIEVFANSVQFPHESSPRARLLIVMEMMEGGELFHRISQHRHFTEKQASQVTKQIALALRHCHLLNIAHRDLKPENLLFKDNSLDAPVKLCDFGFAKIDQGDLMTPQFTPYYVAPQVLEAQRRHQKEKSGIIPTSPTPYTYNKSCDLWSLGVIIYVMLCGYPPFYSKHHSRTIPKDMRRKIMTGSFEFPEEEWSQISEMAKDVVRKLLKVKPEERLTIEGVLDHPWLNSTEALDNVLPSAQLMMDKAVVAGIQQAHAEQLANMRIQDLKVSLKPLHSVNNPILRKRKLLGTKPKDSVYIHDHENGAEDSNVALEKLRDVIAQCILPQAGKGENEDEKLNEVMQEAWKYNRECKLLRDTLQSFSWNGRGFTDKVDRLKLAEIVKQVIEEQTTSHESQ", "test": "Inhibition of human PRAK assessed as residual activity at 1 uM relative to control"}, "[9]": {"target": "Serine/threonine-protein kinase D2 (Homo sapiens) (UniProt Q9BZL6)", "test": "Inhibition of human PKD2 assessed as residual activity at 1 uM relative to control"}, "MCF7 [10]": {"tested_on": "MCF7", "test": "Induction of late stage apoptosis in human MCF7 cells expressing CK2 at 0.25 to 4 uM after 24 hrs using propidium iodide/annexin V staining by FACS analysis", "type": "functional, cell-based", "in_short": "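MCF7 cells were then treated for 24 h, stained with FITC-annexin V in HEPES pH 7.4 binding buffer with 1.8 mM CaCl2 (15 min, dark, room temperature), then with PI (10 min), and analysed by FACS.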"}, "[11]": {"target": "Protein kinase C eta type (Homo sapiens) (UniProt P24723)", "sequence (P24723 whole entry)": "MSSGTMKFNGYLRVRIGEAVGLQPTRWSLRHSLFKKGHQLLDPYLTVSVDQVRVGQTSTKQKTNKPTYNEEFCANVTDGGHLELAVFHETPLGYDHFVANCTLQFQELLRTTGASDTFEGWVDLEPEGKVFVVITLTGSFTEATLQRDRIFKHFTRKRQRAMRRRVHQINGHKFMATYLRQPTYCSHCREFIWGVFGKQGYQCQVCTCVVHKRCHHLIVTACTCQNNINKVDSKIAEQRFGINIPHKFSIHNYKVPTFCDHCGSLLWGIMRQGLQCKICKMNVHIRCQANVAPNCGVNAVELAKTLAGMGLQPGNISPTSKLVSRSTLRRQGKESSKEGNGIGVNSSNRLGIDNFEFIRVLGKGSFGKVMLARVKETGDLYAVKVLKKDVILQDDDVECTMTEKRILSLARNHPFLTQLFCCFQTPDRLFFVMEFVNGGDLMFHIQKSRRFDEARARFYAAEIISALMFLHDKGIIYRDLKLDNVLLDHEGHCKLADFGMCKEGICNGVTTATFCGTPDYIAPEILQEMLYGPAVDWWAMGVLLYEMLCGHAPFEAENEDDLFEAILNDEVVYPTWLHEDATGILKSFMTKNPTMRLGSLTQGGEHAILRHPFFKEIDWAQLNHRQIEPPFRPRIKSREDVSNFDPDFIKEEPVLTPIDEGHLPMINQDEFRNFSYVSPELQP", "test": "Inhibition of human PKCeta assessed as residual activity at 1 uM relative to control"}, "[12]": {"target": "Protein kinase C alpha type (Homo sapiens) (UniProt P17252)", "test": "Inhibition of human PKCalpha assessed as residual activity at 1 uM relative to control"}, "[13]": {"target": "Serine/threonine-protein kinase NLK (Homo sapiens) (UniProt Q9UBE8)", "test": "Inhibition of human NLK assessed as residual activity at 1 uM relative to control"}, "[14]": {"target": "Ribosomal protein S6 kinase alpha-5 (Homo sapiens) (UniProt O75582)", "sequence (O75582 whole entry, looked up)": "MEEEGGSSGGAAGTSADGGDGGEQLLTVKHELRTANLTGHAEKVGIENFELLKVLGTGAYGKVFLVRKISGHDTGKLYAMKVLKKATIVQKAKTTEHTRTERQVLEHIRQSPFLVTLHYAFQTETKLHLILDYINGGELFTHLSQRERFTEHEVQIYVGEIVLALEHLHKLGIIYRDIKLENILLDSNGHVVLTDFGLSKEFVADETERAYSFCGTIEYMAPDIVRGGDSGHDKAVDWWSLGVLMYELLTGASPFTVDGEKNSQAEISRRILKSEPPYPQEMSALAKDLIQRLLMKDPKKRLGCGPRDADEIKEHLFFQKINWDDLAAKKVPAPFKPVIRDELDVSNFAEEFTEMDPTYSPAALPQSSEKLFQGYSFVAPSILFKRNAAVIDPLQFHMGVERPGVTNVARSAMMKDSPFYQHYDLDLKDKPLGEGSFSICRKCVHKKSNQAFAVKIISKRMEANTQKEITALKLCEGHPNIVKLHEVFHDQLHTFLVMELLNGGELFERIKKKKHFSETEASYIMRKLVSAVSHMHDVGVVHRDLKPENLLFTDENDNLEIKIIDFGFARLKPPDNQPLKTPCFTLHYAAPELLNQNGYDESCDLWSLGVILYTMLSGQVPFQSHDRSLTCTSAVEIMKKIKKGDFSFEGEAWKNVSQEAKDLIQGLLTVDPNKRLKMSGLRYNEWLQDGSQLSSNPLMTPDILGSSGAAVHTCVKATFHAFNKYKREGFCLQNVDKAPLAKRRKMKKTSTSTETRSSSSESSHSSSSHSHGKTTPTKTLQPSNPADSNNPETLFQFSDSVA", "test": "Inhibition of human MSK1 assessed as residual activity at 1 uM relative to control"}, "[15]": {"target": "Insulin receptor-related protein (Homo sapiens) (UniProt P14616)", "test": "Inhibition of human IRR assessed as residual activity at 1 uM relative to control"}, "[16]": {"target": "Mitogen-activated protein kinase kinase kinase kinase 2 (Homo sapiens) (UniProt Q12851)", "test": "Inhibition of human GCK assessed as residual activity at 1 uM relative to control"}, "[17]": {"target": "Vascular endothelial growth factor receptor 3 (Homo sapiens) (UniProt P35916)", "test": "Inhibition of human Flt4 assessed as residual activity at 1 uM relative to control"}, "[18]": {"target": "Ephrin type-A receptor 7 (Homo sapiens) (UniProt Q15375)", "sequence (Q15375 28-998 limits assumed)": "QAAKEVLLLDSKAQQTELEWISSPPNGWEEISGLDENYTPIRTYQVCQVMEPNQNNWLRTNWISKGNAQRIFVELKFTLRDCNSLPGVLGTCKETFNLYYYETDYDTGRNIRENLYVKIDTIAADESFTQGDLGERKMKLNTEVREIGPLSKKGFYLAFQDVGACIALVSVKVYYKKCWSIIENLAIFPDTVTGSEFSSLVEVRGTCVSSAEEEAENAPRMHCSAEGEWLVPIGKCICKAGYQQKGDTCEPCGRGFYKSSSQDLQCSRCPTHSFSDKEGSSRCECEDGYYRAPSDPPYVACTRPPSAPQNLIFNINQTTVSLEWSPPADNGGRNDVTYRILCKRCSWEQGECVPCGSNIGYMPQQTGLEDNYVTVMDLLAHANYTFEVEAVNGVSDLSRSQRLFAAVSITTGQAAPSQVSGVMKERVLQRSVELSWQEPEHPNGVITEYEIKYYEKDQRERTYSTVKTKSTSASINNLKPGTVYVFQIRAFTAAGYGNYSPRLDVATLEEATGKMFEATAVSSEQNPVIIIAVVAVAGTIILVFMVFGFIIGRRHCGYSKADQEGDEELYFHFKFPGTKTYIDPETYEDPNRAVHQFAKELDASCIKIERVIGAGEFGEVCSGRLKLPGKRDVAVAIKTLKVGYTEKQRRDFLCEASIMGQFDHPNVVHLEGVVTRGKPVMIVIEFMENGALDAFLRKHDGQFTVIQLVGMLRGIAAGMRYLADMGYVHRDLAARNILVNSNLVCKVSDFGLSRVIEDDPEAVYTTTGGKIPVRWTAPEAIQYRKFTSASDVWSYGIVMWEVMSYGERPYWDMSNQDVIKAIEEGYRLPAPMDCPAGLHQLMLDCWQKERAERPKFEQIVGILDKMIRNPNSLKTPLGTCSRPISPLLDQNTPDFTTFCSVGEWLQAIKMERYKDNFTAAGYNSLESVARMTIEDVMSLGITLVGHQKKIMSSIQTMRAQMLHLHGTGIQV", "test": "Inhibition of human EphA7 assessed as residual activity at 1 uM relative to control"}, "[19]": {"target": "Cyclin-dependent kinase 1/cyclin B1 (Homo sapiens) (UniProt P06493+P14635)", "test": "Inhibition of human CDK1/cyclinB assessed as residual activity at 1 uM relative to control", "type": "protein-complex assay"}, "[20]": {"target": "Cytoplasmic tyrosine-protein kinase BMX (Homo sapiens) (UniProt P51813)", "test": "Inhibition of human Bmx assessed as residual activity at 1 uM relative to control"}, "[21]": {"target": "Activin receptor type-1B (Homo sapiens) (UniProt P36896)", "sequence (P36896 whole entry)": "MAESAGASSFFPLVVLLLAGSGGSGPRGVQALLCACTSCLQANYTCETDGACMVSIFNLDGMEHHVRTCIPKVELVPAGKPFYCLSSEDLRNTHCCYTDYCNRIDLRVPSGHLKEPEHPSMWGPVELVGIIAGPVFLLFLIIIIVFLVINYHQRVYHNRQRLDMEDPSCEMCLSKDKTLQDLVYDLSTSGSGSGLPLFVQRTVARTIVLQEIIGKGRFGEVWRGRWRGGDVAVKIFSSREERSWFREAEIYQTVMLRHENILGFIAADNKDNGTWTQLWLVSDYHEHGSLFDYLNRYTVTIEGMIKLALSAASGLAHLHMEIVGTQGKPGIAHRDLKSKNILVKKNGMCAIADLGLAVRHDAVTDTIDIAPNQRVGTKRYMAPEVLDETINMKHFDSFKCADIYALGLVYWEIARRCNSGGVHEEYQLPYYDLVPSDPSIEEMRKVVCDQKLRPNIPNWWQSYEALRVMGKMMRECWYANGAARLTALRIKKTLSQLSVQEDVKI", "test": "Inhibition of human ALK4 assessed as residual activity at 1 uM relative to control"}, "[22]": {"target": "ALK tyrosine kinase receptor (Homo sapiens) (UniProt Q9UM73)", "test": "Inhibition of human ALK assessed as residual activity at 1 uM relative to control"}, "[23]": {"target": "RAF proto-oncogene serine/threonine-protein kinase (Homo sapiens) (UniProt P04049)", "sequence (P04049 whole entry)": "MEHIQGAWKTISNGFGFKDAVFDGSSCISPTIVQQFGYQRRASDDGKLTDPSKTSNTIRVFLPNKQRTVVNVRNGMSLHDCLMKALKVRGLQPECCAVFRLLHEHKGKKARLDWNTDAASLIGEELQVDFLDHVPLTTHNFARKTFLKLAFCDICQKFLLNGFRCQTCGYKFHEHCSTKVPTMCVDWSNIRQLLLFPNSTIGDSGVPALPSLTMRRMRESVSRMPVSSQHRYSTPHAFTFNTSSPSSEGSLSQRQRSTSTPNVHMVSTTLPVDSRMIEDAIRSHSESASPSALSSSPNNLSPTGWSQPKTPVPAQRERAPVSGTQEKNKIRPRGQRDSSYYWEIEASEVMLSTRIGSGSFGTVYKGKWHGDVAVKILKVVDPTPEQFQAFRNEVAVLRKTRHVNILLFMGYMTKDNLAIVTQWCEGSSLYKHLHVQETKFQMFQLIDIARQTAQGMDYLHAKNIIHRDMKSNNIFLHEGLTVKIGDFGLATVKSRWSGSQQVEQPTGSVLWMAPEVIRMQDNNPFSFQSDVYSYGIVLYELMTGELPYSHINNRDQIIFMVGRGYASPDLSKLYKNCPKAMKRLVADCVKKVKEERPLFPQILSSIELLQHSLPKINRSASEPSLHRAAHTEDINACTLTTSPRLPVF", "test": "Inhibition of RAF1 (unknown origin) assessed as residual activity at 10 uM relative to control"}, "[24]": {"target": "CDK2/Cyclin A2 (Homo sapiens) (UniProt P24941+P20248)", "test": "Inhibition of CDK2/CycA (unknown origin) assessed as residual activity at 10 uM relative to control", "type": "protein-complex assay"}, "[25]": {"target": "RAF proto-oncogene serine/threonine-protein kinase (Homo sapiens) (UniProt P04049)", "test": "Inhibition of RAF1 (unknown origin) assessed as residual activity at 1 uM relative to control"}, "[26]": {"target": "Platelet-derived growth factor receptor alpha (Homo sapiens) (UniProt P16234)", "test": "Inhibition of PDGFR-alpha (unknown origin) assessed as residual activity at 1 uM relative to control"}, "[27]": {"target": "Dual specificity tyrosine-phosphorylation-regulated kinase 2 (Homo sapiens) (UniProt Q92630)", "test": "Inhibition of human DYRK2 assessed as residual activity at 1 uM relative to control"}},
  "note": "The source made the active and inactive calls. The rule behind the calls is not given here.",
  "data": [
    {"smiles": "O=C1Nc2ncccc2/C1=C1/Nc2ncccc2C1=O", "values": [
      {"measurement": "Activity", "setting": "[1]", "value": 108, "unit": "%"},
      {"measurement": "Activity", "setting": "[2]", "value": 80, "unit": "%"},
      {"measurement": "Activity", "setting": "[3]", "value": 85, "unit": "%"},
      {"measurement": "GI50", "setting": "MCF7 [4]", "value": 1.09, "unit": "µM"},
      {"measurement": "GI50", "setting": "CAKI-1", "value": 1.02, "unit": "µM"},
      {"measurement": "GI50", "setting": "SK-OV-3", "value": 3.95, "unit": "µM"},
      {"measurement": "Activity", "setting": "MCF7 [5]", "value": 0.16, "unit": "%"},
      {"measurement": "Activity", "setting": "[6]", "value": 96, "unit": "%"},
      {"measurement": "Activity", "setting": "[7]", "value": 111, "unit": "%"},
      {"measurement": "Activity", "setting": "[8]", "value": 105, "unit": "%"},
      {"measurement": "Activity", "setting": "[9]", "value": 100, "unit": "%"},
      {"measurement": "Activity", "setting": "MCF7 [10]", "value": "Active"},
      {"measurement": "Activity", "setting": "[11]", "value": 98, "unit": "%"},
      {"measurement": "Activity", "setting": "[12]", "value": 88, "unit": "%"},
      {"measurement": "Activity", "setting": "[13]", "value": 123, "unit": "%"},
      {"measurement": "Activity", "setting": "[14]", "value": 93, "unit": "%"},
      {"measurement": "Activity", "setting": "[15]", "value": 80, "unit": "%"},
      {"measurement": "Activity", "setting": "[16]", "value": 102, "unit": "%"},
      {"measurement": "Activity", "setting": "[17]", "value": 68, "unit": "%"},
      {"measurement": "Activity", "setting": "[18]", "value": 105, "unit": "%"},
      {"measurement": "Activity", "setting": "[19]", "value": 101, "unit": "%"},
      {"measurement": "Activity", "setting": "[20]", "value": 116, "unit": "%"},
      {"measurement": "Activity", "setting": "[21]", "value": 106, "unit": "%"},
      {"measurement": "Activity", "setting": "[22]", "value": 97, "unit": "%"},
      {"measurement": "Activity", "setting": "[23]", "value": 86, "unit": "%"},
      {"measurement": "Activity", "setting": "[24]", "value": 106, "unit": "%"},
      {"measurement": "Activity", "setting": "[25]", "value": 97, "unit": "%"},
      {"measurement": "Activity", "setting": "[26]", "value": 94, "unit": "%"},
      {"measurement": "Activity", "setting": "[27]", "value": 107, "unit": "%"}
    ]}
  ]
}
